Assay results of several laboratories.
Lines come from different studies, so protocols differ.
Target: Ephrin type-B receptor 2 (EPHB2, Homo sapiens, UniProt P29323)
Residues used in one study (P29323 19-1055): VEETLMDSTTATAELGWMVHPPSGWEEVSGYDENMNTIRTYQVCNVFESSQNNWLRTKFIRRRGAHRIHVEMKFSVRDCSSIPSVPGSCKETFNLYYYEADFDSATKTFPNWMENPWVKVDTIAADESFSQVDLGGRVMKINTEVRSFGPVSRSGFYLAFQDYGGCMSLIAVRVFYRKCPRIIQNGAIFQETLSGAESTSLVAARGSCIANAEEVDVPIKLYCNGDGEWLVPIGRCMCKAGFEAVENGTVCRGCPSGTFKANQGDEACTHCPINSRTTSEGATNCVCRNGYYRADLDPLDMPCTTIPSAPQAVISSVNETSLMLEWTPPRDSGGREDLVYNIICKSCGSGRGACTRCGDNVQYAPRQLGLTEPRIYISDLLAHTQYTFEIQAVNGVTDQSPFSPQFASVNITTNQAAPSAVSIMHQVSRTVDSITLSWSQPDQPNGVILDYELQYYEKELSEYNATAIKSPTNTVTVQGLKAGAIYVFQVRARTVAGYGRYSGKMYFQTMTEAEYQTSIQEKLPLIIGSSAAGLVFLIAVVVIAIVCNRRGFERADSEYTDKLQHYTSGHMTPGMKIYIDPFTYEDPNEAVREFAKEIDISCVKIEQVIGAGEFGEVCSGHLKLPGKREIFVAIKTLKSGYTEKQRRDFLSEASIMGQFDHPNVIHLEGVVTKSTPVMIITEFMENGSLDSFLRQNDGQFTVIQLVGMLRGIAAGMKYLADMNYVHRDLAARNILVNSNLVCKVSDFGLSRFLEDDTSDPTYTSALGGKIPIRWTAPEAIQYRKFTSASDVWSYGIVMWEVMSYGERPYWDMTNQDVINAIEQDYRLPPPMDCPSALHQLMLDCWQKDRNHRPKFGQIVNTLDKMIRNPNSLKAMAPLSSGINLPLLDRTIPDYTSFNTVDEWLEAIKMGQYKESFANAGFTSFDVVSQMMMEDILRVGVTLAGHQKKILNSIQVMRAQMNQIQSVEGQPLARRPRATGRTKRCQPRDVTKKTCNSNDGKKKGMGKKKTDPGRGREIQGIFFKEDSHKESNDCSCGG

SMILES | assay | setting | quantity | result
CC(C)S(=O)(=O)c1ccc2nccc(Nc3ccc4sc(C5CCCC5)nc4c3)c2c1 | enzyme activity, inhibitor | 1 µM | activity vs control | 109%
CCCCC(=O)Nc1ccc(-c2ccc3ncn(CCC)c(=O)c3c2)cn1 | binding, competition with immobilised ligand | 0.5 µM | remaining binding | 100%
CC#CC(=O)N1CCC[C@H]1c1nc(-c2ccc(C(=O)Nc3ccccn3)cc2)c2c(N)nccn12 | enzyme activity, inhibitor | 1 µM | inhibition | 6%
C[C@H]1CC[C@H](n2c3cnccc3c3cnc(Nc4ccc5c(n4)CCN(C(=O)CO)C5)nc32)CC1 | cell-free assay, competition with immobilised ligand | 1 µM | remaining binding | 100%
Cc1cc(O)c(-c2ccc([C@@H](C)CN(C)C)cc2)c2c1[nH]c(=O)c1sccc12 | cell-free assay, inhibitor | 0.1 µM | inhibition | 0.144%
CO[C@@H]1[C@H](N(C)C(=O)c2ccccc2)C[C@H]2O[C@]1(C)n1c3ccccc3c3c4c(c5c6ccccc6n2c5c31)C(=O)NC4 | enzyme activity, inhibitor | 1 µM | inhibition | 0%
C1=C/COCc2cc(ccc2OCCN2CCCC2)Nc2nccc(n2)-c2cccc(c2)COC/1 | binding | 0.1 µM | remaining binding | 88%
Cc1ccc(NC(=O)c2ccnc(C(F)(F)F)c2)cc1-c1cc(OCCO)nc(N2CCOCC2)c1 | binding, competition with immobilised ligand | 1 µM | remaining binding | 85%
